The values that follow come from ChEMBL document CHEMBL1811869, “Tigliane-type diterpenoid glycosides from Euphorbia fischeriana” (J Nat Prod, 2011).

Data set [1] can be described thus: Cytotoxicity against human C8166 cells by MTT assay. The format is cell-based. In outline:
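C8166 cell viability read by MTT method, with CC50 derived.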

Data set [2] has as its system Human immunodeficiency virus 1. Kind of data set: Antiviral activity against Human immunodeficiency virus 1 infected in human C8166 cells assessed as inhibition of virus-induced cytopathic effect. The format is functional, organism-based. The note with it: Human immunodeficiency virus 1, C8166. Put shortly:
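HIV-1 cytopathic-effect inhibition assay in C8166 cells, with EC50 derived. Zidovudine (AZT) run as the positive-control drug.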
In general terms: Cytopathic effects are the visible damage that an infection or toxin causes in cultured cells.

A short description of data set [3]: Therapeutic index, ratio of CC50 for C8166 cells to EC50 for Human immunodeficiency virus 1. The format is cell-based. The settings on record: read-out: Ratio CC50/EC50.

pEC50: −log10 of the molar value. Some results are limits rather than exact numbers.

On to `CC(=O)O[C@@]12C[C@@H](C)[C@@]3(O)[C@@H](C=C(CO[C@@H]4O[C@H](COC(=O)c5cc(O)c(O)c(O)c5)[C@@H](O)[C@H](O)[C@H]4O)C[C@]4(O)C(=O)C(C)=C[C@@H]34)[C@@H]1C2(C)C` [FISCHEROSIDES B], for which the CC50 (as a rule, the concentration at which the toxic effect on the cells reaches its halfway point) in data set [1] is over 280 nM. The pEC50 – broadly, the EC50 on a negative log10 scale, so that one unit is a factor of ten – in data set [2] is 7.15. For the same compound, the selectivity ratio in data set [3] is over 4.

The compound `CC(=O)O[C@@]12C[C@@H](C)[C@@]3(O)[C@@H](C=C(CO[C@@H]4O[C@H](CO)[C@@H](O)[C@H](O)[C@H]4O)C[C@]4(O)C(=O)C(C)=C[C@@H]34)[C@@H]1C2(C)C` [FISCHEROSIDES A] displayed a CC50 in data set [1] of over 360 nM. Besides, the pEC50 in data set [2] was 6.77. Moreover, the selectivity ratio in data set [3] is over 2.12.

Consider `Cc1cn([C@H]2C[C@H](N=[N+]=[N-])[C@@H](CO)O2)c(=O)[nH]c1=O` [ZIDOVUDINE], for which it took 4070 nM to reach half-maximal cytotoxicity in data set [1] (CC50). The selectivity ratio in data set [3] amounted to 1.02e+06.

Consider `CC(=O)OCC1=C[C@H]2[C@@H]3C(C)(C)[C@]3(OC(C)=O)C[C@@H](C)[C@]2(O)[C@@H]2C=C(C)C(=O)[C@@]2(O)C1`, for which half-maximal cytotoxicity in data set [1] (CC50) was put at 110 nM. Further, the pEC50 in data set [2] is 9.52. The selectivity ratio in data set [3] was over 367.

As for `CC(=O)O[C@@]12[C@H](O)[C@@H](C)[C@@]3(O)[C@@H](C=C(CO[C@@H]4O[C@H](CO)[C@@H](O)[C@H](O)[C@H]4O)C[C@]4(O)C(=O)C(C)=C[C@@H]34)[C@@H]1C2(C)C` [FISCHEROSIDES C], in data set [1], the CC50 was over 350 nM. The pEC50 in data set [2] is 7.70. Moreover, in data set [3], the selectivity ratio is over 17.5.

Compound `CC(=O)O[C@@]12C[C@@H](C)[C@@]3(O)[C@@H](C=C(CO)C[C@]4(O)C(=O)C(C)=C[C@@H]34)[C@@H]1C2(C)C` [PROSTRATIN] yielded a CC50 in data set [1] of over 510 nM. Further, the pEC50 in data set [2] is 10.22. Also, the selectivity ratio in data set [3] was over 8500.
